Results: ChEMBL document CHEMBL4513216, “Probing the Open Global Health Chemical Diversity Library for Multistage-Active Starting Points for Next-Generation Antimalarials” (ACS Infect Dis, 2020)

Assay: Toxicity liver stage against HepG2, at 10uM
Type: cell-based
Parameters: test concentration 10 uM, cell line HepG2-A16-CD81EGFP
Conditions: human, HepG2-A16-CD81EGFP cells; read-out: INHIBITION
Summary of the method: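 Uninfected HepG2-A16-CD81EGFP cells, 3 × 10^3 per well, 1536-well, plated on prespotted compound at 10 μM final, parasite-free screening media added to match infected plates; puromycin 10 μM positive, DMSO 0.5% negative; run in parallel with 48 h PbLuc assay at 37 °C, 5% CO2; viability by CellTiter-Glo luminescence, normalized to controls.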

SMILES	cytotoxicity at 10 µM
Cn1cc(CN2C[C@@H]3CN(C(=O)c4cccn4C)CCO[C@@H]3C2)cn1	-110%
COc1ccc(S(=O)(=O)NCCCc2nnc3nc(C)cc(C)n23)cc1	5.05%
CC(=O)N[C@@H]1CN(C2CCN(c3cccc(C)c3C)CC2)C[C@H]1C(C)C	-11.7%
Cc1cc(C(=O)N2CC(O)CO2)c2ccc(C)c(C)c2n1 (stereo not given)	11.3%
O[C@@H]1Cc2ccccc2[C@@H]1Nc1ncccc1F	13.3%
O=C(c1ccsc1)N1CCC2(CCN2Cc2ccc(F)cc2)C1 (stereo not given)	-144%
CC(Cn1cccn1)NC(=O)Nc1ccc(N2CCCCC2)nc1 (stereo not given)	-4.39%
O=S(=O)(Cc1ccccc1)NCc1ccco1	0.0906%
CN(C)C(=O)CN1CCC2(CCCN(Cc3cccs3)C2)C1=O (stereo not given)	-113%
CN(Cc1nnc(C2CC2)n1C)S(=O)(=O)c1ccccc1C#N	14.9%
CC(O)CN1CCC(CNCc2ccc(OC(F)(F)F)cc2)CC1 (stereo not given)	-13.6%
O=C1COC[C@H]([C@H](O)c2ccc(NC(=O)c3cccnc3)cc2)N1	0.317%
Cn1cc(N2CC3(COCCN(Cc4ccccn4)C3)OCC2=O)cn1 (stereo not given)	-79.1%
CC(C)C1=NOC2(CCN(C(=O)C3CCCC3)CC2)C1	6.69%
Cc1cc(-c2cnc(N3CCNC(=O)C3)nc2-c2ccoc2C)on1	-25.5%
CCc1nc(C)c(CNC(=O)CCCN2CCCCC2)s1	-4.65%
CCCn1nnnc1CN(c1ccc(N2CCOCC2)cc1)C(C)C	6.8%
O=C(NCCNc1ncccn1)c1ccc(Br)cc1	-0.628%
CCN(C)C(=O)Cn1c(-c2ccco2)nn(-c2ccccc2OC)c1=O	0.832%
COc1ncccc1C(=O)N1CCCC1c1nc(-c2ccccc2)n[nH]1 (stereo not given)	-8.76%
Cc1cccc(C2(O)CCN(C(=O)c3ccc(N(C)C)cc3)CC2)c1C	-2.96%
O=C(NCc1ccccc1)N1CCC(Oc2ncccc2Cl)CC1	17%
CCCN1CCN(C(=O)c2cc3ccccc3cn2)[C@H]2CS(=O)(=O)C[C@H]21	1.1%

SMILES	cytotoxicity at 10 µM
CC(c1nncn1C)n1cc(-c2cc(CN3CCCC3)cs2)nn1 (stereo not given)	2.04%
CCCc1noc(C2CCN(C(=O)C3CCCO3)CC2)n1 (stereo not given)	0.12%
CCOc1cccc(CNc2cccc(C(=O)OC)c2)c1O	7.36%
COCCN1CCC(c2nc3c([nH]2)CC(C)(C)CNC3=O)CC1	-3.13%
O=C(CCn1cncn1)NC1CCc2nccn2C1 (stereo not given)	-4.39%
CC(C)COCCCNC(=O)c1cccnc1N1CCOCC1	-5.12%
COCc1ccccc1NC(=O)c1ccoc1	-2.17%
CCn1cnnc1C1CCN(C(=O)CCCOc2ccccc2)CC1	0.927%
Cc1ccccc1C(C)NC(=O)c1ccc(=O)n(C)c1 (stereo not given)	4.31%
CC[C@H](CO)NC(=O)c1coc(COc2cccc(F)c2F)n1	3.08%
CC(C)N1CCC(CN2CCn3nc(CNC(=O)N(C)C)cc3C2)CC1	1.09%
Cc1nc(C)c(C(=O)N2Cc3ccccc3OCC2CN(C)C)o1 (stereo not given)	2.2%
CS(=O)(=O)N1CCO[C@@H]2CN(C(=O)C3CC(F)(F)C3)C[C@@H]2C1	6.19%
Cc1cnn(CCNCc2ccccc2OCc2cccnc2)c1	3.8%
O=C1NCCCCC1Sc1nnc(N2CCCC2)n1C1CC1 (stereo not given)	1.4%
Cc1nc(CC(=O)N2CCN(CCOc3ccccc3)CC2)cs1	-15.2%
CC(C)C(=O)N1CCN(Cc2ccccn2)CC2(CC(=O)N(C)C2)C1 (stereo not given)	0.0515%
CC1Cc2ccccc2N1Cc1occc1C(=O)NCC(=O)N(C)C (stereo not given)	8.13%
Cc1ncc(CN(C)CC(O)c2ccc(OC(F)(F)F)cc2)s1 (stereo not given)	9.99%
CC(=O)N1CCS(=O)(=O)[C@@H]2CCN(S(=O)(=O)CC(C)C)CC[C@@H]21	6.1%
COc1ccccc1NCC(=O)NCc1cc[nH]n1	1.87%
O=C(Cc1ccc2c(c1)OCCCO2)Nc1nnn[nH]1	-4.66%
